Assay outcomes as filed in PubChem.
HCV NS3 hel inh = HCV NS3 helicase inhibition; NS3 helicase DNA unwinding, Cy5 molecular beacon fluorescence; inhibition, % at 10.9 µM; 0.56% of 290,000 active;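 active = inhibition above the mean of all tested compounds plus 3 SD, set per campaign, cut at about 35% in these data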
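System: Hepatitis C virus NS3 helicase domain fragment enzyme | Reagent: Annealed dual-labelled DNA beacon duplex, ATP-started | Compound dosing: 10.9 µM single point, 0.8% DMSO | Incubation: 1 h reaction at 25 °C, ATP-initiated | Technique: Cy5 fluorescence | Evaluation: Percent inhibition from t60/t0 fluorescence ratio | Benchmarks: Low DMSO, high thioflavine S at 110 µM | Replication: Singlicate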
FID counter = counter-screen for HCV NS3 helicase inhibitors: DNA intercalator displacement; DNA fluorescent intercalator displacement, fluorescence; inhibition, % at 7.9 µM; 0.17% of 290,000 active; in the data active = inhibition above about 37%;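 also: higher means more ethidium bromide displaced from hairpin DNA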
eIF4H inh = inhibitors of RNA binding by human eIF4H; Q15056; eIF4H fluorescence polarization binding assay; inhibition, % at 35 µM; 0.94% of 290,000 active;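 also: calls also rest on retests at 20 µM and on dose response follow-up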
PABP polyA inh = PABP-poly(A) binding inhibition. AID 2014. 1% of 290,000 active. P11940. PABP-poly(A) RNA binding, fluorescence polarization. inhibition, % at 35 µM;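 also: calls also rest on retests at 20 µM and on dose response follow-up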
core dimer inh = blocks dimerization of HCV core protein; TR-FRET GST/Flag-core106 dimerization, 1536-well; inhibition, % at 5 µM; 0.33% of 300,000 active;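 active = inhibition above the mean of all tested compounds plus 3 SD, set per screening campaign, cut at about 45% in these data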
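assay system = GST-tagged and Flag-tagged HCV core protein residues 1-106 | controls = unlabelled core106 and no-GST-core106 wells | incubation = compound-protein-antibody incubation 4 h at 22.5 °C | probe or stimulus = Eu donor and XL665 acceptor anti-tag antibodies | read-out = % inhibition based on acceptor/donor emission ratio | signal = TR-FRET 671 and 617 nm emission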
PABP1 MLLE inh = blocks PAM2 peptide binding to the PABP1 MLLE domain | P11940 | GST-MLLE / FITC-PAM2 fluorescence polarization | inhibition, % at 20 µM | 0.36% of 360,000 active | AID 588489; in the data active = inhibition above about 35%, passing the limit was not always enough
Large screens that a line does not name were inactive. Hits are enriched below; roughly 2% of the tested compounds scored in any of these assays. Unless noted, no rule for the calls is given here.

CCOc1nc2cnccc2n(CC(=O)Nc2ccc(C)c(C)c2)c1=O	none
CC1CCc2c(sc(NC(=O)c3ccc(N4C(=O)CCC4=O)cc3)c2C(N)=O)C1 (centres undefined)	none (no result: HCV NS3 hel inh, FID counter, eIF4H inh, PABP polyA inh, core dimer inh)
Cc1ccc2c(c1)-c1cc(C)ccc1C2=O	none (no result: HCV NS3 hel inh, FID counter, eIF4H inh, PABP polyA inh, core dimer inh)
CCCCCc1ccc(OCCCC[n+]2cccc(C)c2)c(CCCCC)c1	FID counter 41.1
N#Cc1c(-c2ccco2)cc(C2CC2)nc1N	none
O=C(Nc1cccc(Cl)c1N1CCOCC1)c1cc([N+](=O)[O-])ccc1N1CCOCC1	none
COc1cccc(/C=N/NC(=O)c2nc(-c3ccccc3)cc(-c3ccccc3)n2)c1	core dimer inh 50
O=C(O)CSc1ncnc2sc3c(c12)CCC3	eIF4H inh 60, PABP polyA inh 10
Oc1c(C=Nc2cccc3cccnc23)sc2ccccc12	eIF4H inh 125.1, PABP polyA inh 118.6 (no result: PABP1 MLLE inh)
CCOc1ccc(NCc2cccn2-c2nnc(N3CCC(C(=O)NCCCN4C(C)CCCC4C)CC3)s2)cc1 (centres undefined)	FID counter 41.3
C1COCCNCCOCCOCCOCCN1	none
O=C1Nc2ccccc2/C1=C/c1cccnc1	none
N#CCCN(CCC#N)S(=O)(=O)c1ccc(C(=O)Nc2nnc(C3=COCCO3)o2)cc1	eIF4H inh 82, PABP polyA inh 9.6
c1ccc(COc2ccc(OCCCCN3CCCCC3)cc2)cc1	FID counter 44
O=C(NC(=S)Nc1ccc(Cc2ccncc2)cc1)c1ccccc1Cl	PABP1 MLLE inh 43
Cc1[nH]c2ccccc2c1CCO	none
CC1(C)C(=O)Nc2ccccc2N1C(=O)COC(=O)C12CC3CC(CC(O)(C3)C1)C2	core dimer inh 57
N#CC1=C(N)OC2=C(CN(Cc3ccccc3)C/C2=C\c2cccnc2)C1c1cccnc1 (centres undefined)	none
c1cncc(COC2CCCN(Cc3nc(-c4cccs4)no3)C2)c1 (centres undefined)	none
O=C(Cn1c2ccccc2c(=O)c2ccccc21)N/N=C/c1cc([N+](=O)[O-])ccc1N1CCCCCC1	core dimer inh 65
CCCC(=O)NC(=S)Nc1cccc(Cl)c1N1CCCC1	PABP1 MLLE inh 45
COc1cccc(CN(C(=O)c2ccc([N+](=O)[O-])cc2)C2CCS(=O)(=O)C2)c1 (centres undefined)	none
COc1ccc(Nc2cc(Nc3cc(OC)c(OC)c(OC)c3)ncn2)cc1	none
O=C(Nc1cccc2cccnc12)c1ccccc1Br	none (no result: HCV NS3 hel inh, FID counter, eIF4H inh, PABP polyA inh)
CCc1c(O)nc(SCC(=O)Nc2ccccc2OC)n(-c2ccccc2C)c1=O	PABP1 MLLE inh 46 (no result: eIF4H inh, PABP polyA inh)
C=C(C)C(=O)Nc1cccc(C2=NOC3(C2)C[C@H](C(N)=O)N(C(=O)CC)C3)c1 (some centres undefined)	eIF4H inh 92 (no result: HCV NS3 hel inh, FID counter)
CCOC(=O)c1c(S(=O)(=O)NCCc2ccccc2)c(C)n(C)c1C	none
COc1ccc(-c2coc3c(C(=O)Nc4cccnc4)cccc23)c(C)c1	none (no result: HCV NS3 hel inh, FID counter, eIF4H inh, PABP polyA inh, core dimer inh)
CC1Cc2ccccc2N1C(=O)CCS(=O)(=O)c1ccc2c(c1)NC(=O)CS2 (centres undefined)	PABP polyA inh 13.3
COC(=O)c1cccc(NC(=O)CSc2nc(O)c(-c3ccccc3)c(=O)[nH]2)c1	eIF4H inh inconclusive, PABP polyA inh 36.6
COc1ccc(CN=Cc2[nH]c3ccc(Br)c(Cl)c3c2O)cc1	none
CCOc1cc(CNC(C)(C)C)ccc1OCC(=O)Nc1cccc(C(F)(F)F)c1	FID counter 38
O=C(O)c1ccc(/C=N/NC(=O)c2ccc3c(c2)OCCO3)cc1	none
O=c1c(Cc2ccc(F)cc2)c(O)ccn1CCCn1ccnc1	none
O=C(CSc1nnc(C2COc3ccccc3O2)o1)N1CCCC1 (centres undefined)	PABP1 MLLE inh 39
CC(C)CCN1C(=O)c2ccc(C(=O)Nc3ccc(O)cc3C(=O)O)cc2C1=O	eIF4H inh 81, PABP polyA inh 55
Cc1ccc(NC2OC(C(O)CO)C(O)C2O)cc1[N+](=O)[O-] (centres undefined)	eIF4H inh 93
COC(=O)c1ccc(CNC(=O)c2c3c(nc4ccccc24)CCN(Cc2ccccc2)C3)cc1	eIF4H inh 87, PABP polyA inh active
O=C(NC(=S)Nc1ccc(S(=O)(=O)Nc2nccs2)cc1)c1ccccc1	PABP1 MLLE inh 39
COc1ccc(OCC(=O)N2CCC(n3nccc3NC(=O)C3CC3)CC2)cc1	none
CC[n+]1c(/C=C/c2ccc(OC)c(OC)c2)ccc2ccccc21	PABP polyA inh 58.9
O=C1CC(=O)Nc2cc(S(=O)(=O)N3CCN(c4ccc([N+](=O)[O-])cc4)CC3)ccc2N1	eIF4H inh 70
Oc1cc(CNC2CCCCC2)c(O)cc1CNC1CCCCC1	PABP1 MLLE inh 52.6 (no result: HCV NS3 hel inh, FID counter, eIF4H inh, PABP polyA inh, core dimer inh)
Cc1noc(C)c1NC(=O)N(C)C[C@H]1Oc2ccc(NC(=O)Cc3ccccc3)cc2C(=O)N([C@H](C)CO)C[C@@H]1C	none (no result: HCV NS3 hel inh, FID counter, eIF4H inh, PABP polyA inh, core dimer inh)
CCOc1ccc(OCCCN(C)C)cc1	none
CC(O)(c1cccnc1)c1nc(-c2cccc(C(F)(F)F)c2)cs1 (centres undefined)	none (no result: HCV NS3 hel inh, FID counter, eIF4H inh, PABP polyA inh, core dimer inh)
O=C(CCNC(=O)C1CCN(S(=O)(=O)c2ccc(F)cc2)CC1)NCc1ccccn1	none (no result: HCV NS3 hel inh, FID counter, eIF4H inh, PABP polyA inh, core dimer inh)
CC(=O)Nc1cccc(NC(=O)c2cc(-c3cccnc3)nc3ccc(Cl)cc23)c1	none
O=C(C1CC(=O)N(c2ccc(F)c(Cl)c2)C1)N1CCOCC1 (centres undefined)	none (no result: HCV NS3 hel inh, FID counter, eIF4H inh, PABP polyA inh, core dimer inh)
Cc1cc2nc3s/c(=C/c4ccc(-c5ccccc5C(=O)O)o4)c(=O)n3c2cc1C	none
OCc1cn(-c2ccccc2)nc1-c1ccco1	none
CC1CCCN(C(=O)CSc2nnc(-c3ccc(S(=O)(=O)N4CCOCC4)cc3)n2C)C1 (centres undefined)	none
CCCCc1cc(=O)oc2cc(C)cc(OCC(=O)NC(Cc3ccc(Cl)cc3)C(=O)O)c12 (centres undefined)	none
CCC(CCNC(=O)c1ccccc1)(CCNC(=O)c1ccccc1)[N+](=O)[O-]	none (no result: HCV NS3 hel inh, FID counter, eIF4H inh, PABP polyA inh, core dimer inh)
C[C@@H]1CN([C@@H](C)CO)S(=O)(=O)c2ccc(Br)cc2O[C@@H]1CN(C)C(=O)C1CC1	none (no result: HCV NS3 hel inh, FID counter, eIF4H inh, PABP polyA inh, core dimer inh)
Fc1cccc(-n2c(-c3ccco3)nc3nc4ccccc4nc32)c1	PABP polyA inh 27
Cc1cccn2c(=O)c(C=O)c(N3CCN(c4ccc(F)cc4)CC3)nc12	eIF4H inh 96, PABP polyA inh 36
Clc1ccc(CN2CCC(c3nc4ccc(Cl)cc4[nH]3)CC2)cc1	none
O=C(CCC1CCN(C(=O)c2ccccc2Cl)CC1)NCc1ccc(F)cc1	none
Nc1[nH]c2cc([N+](=O)[O-])ccc2c1-c1ccccn1	PABP polyA inh 17
N#C/C(=C\c1cc(Cl)c(OCc2ccc(Cl)cc2)c(Cl)c1)C(N)=O	none (no result: PABP1 MLLE inh)
COCCn1c(SCC(=O)Nc2ccccc2OC)nc2ccccc2c1=O	none
O=C(NCc1ccccc1)C(c1ccncc1)N(C(=O)c1csnn1)c1cccc(F)c1 (centres undefined)	none
COc1cc(NC(=O)Cn2nc(-c3ccc(F)cc3)ccc2=O)ccc1-n1cnnn1	eIF4H inh 101.7
CC(C)N1CC2(CC(c3ccc(Cl)cc3Cl)=NO2)CN1C(=O)c1ccc(C(C)(C)C)cc1 (centres undefined)	none (no result: HCV NS3 hel inh, FID counter, eIF4H inh, PABP polyA inh, core dimer inh)
